Screening results (PubChem)
MDM2 E3 inh – inhibitors of human Mdm2 E3 ubiquitin ligase. Q00987. cell-based MDM2 ubiquitination luciferase reporter, 2 h; 0 = plate control, 100 = twice control, blank-subtracted. signal enhancement, % at 5 µM. actives 0.11% (n = 210,000). AID 1230;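 active = signal enhancement of 30% or more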;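 note: luminescence tracks abundance of the self-degrading MDM2-luciferase fusion protein; higher signal means inhibition of MDM2 E3 ligase activity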
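Material: stable MDM2–luciferase fusion reporter cells / Quantity: 2000 cells/well / Dosing: single 5 µM compound dose, 0.2% final DMSO / Buffer or medium: DMEM / Schedule: 4 h cell settling then 2 h compound exposure, 37 °C / Detection: luminescence with SteadyLite reagent, 15 min at room temperature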
S1P3 antagonist – antagonists of human S1P3 receptor. Q99500. CHO S1P3 NFAT-BLA reporter, FRET fluorescence, antagonist mode. inhibition, % at 4.98 µM. actives 0.27% (n = 170,000). AID 485;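 active = inhibition above the plate cutoff, the mean inhibition of test wells on that plate plus 3 SD, cut at about 28% in these data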;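 note: cells challenged with S1P at its EC80 of 0.8 µM; blue over green emission ratio from cleaved BLA substrate after 4 h stimulation; 0% = S1P-stimulated wells and 100% = unstimulated DMSO-only wells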
Lmaj promast – Leishmania major promastigote growth inhibition. Leishmania major promastigotes, resazurin fluorescence viability. inhibition, % at 10 µM. actives 9% (n = 200,000). AID 1063; in the data active = inhibition above about 50%;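 note: promastigotes grown with compound for 44 hours at 28 °C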
S1P4 ag – human S1P4 receptor agonism; O95977; S1P4-expressing cell line, agonist reporter assay; activation, % at 4.98 µM; actives 0.35% (n = 220,000); in the data active = activation above about 11%;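 note: 0% = DMSO vehicle and 100% = reference agonist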
Target sequence (O95977 whole entry, looked up): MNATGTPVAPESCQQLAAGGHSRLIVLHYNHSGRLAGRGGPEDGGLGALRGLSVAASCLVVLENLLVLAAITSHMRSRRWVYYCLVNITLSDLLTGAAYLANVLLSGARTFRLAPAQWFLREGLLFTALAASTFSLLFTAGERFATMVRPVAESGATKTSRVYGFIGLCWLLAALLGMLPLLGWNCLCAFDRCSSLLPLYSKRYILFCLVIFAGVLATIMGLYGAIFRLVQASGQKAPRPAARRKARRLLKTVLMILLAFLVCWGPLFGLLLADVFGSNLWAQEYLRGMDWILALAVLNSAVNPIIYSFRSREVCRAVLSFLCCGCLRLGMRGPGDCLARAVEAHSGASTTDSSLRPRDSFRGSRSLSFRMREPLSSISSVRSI
S1P4 antagonist – human S1P4 receptor antagonism. inhibition, % at 4.98 µM. S1P4-expressing cells, antagonist mode, reporter read-out. AID 1510. O95977. actives 0.26% (n = 220,000); in the data active = inhibition above about 29%;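 note: 0% = wells stimulated with agonist and 100% = vehicle wells without agonist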
An asterisk follows results filed as active; . = no result shown. The full list was thinned out, with hits kept by preference.

SMILES	MDM2 E3 inh	S1P3 antagonist	Lmaj promast	S1P4 ag	S1P4 antagonist
Cc1ccc(NC(=O)C(Nc2ccccc2)c2ccccc2)cc1 (stereo unspecified)	-15.0	-8.4	88.0*	0.3	-9.8
Cc1cccc(N=C2NC(=O)c3cc([N+](=O)[O-])ccc32)c1	-5.0	-13.7	8.1	1.1	-6.6
CCOc1ccc(C2c3cc(OC)c(OC)cc3CC(=O)N2c2ccc(OC)cc2)cc1 (stereo unspecified)	-17.1	.	80.5*	1.2	-8.5
CCOc1ccc(CCNC(=O)CN2C(=O)NC(CCSC)C2=O)cc1OCC (stereo unspecified)	1.3	-13.2	-1.9	0.3	-7.3
COc1ccc2c(c1)c1ncn(CCCN3CCOCC3)c(=O)c1n2C	-10.9	.	54.6*	1.3	-0.7
COc1ccc(-c2nnc(NC(=O)c3ccc(S(=O)(=O)N4COCC4(C)C)cc3)o2)cc1	-10.5	-4.5	98.7*	0.6	-21.1
CC(C)c1cc(C(=O)NNC(=S)NCc2ccco2)c(O)c(C(C)C)c1	-7.0	4.5	-4.9	0.8	-4.9
COc1cc2c(cc1NS(=O)(=O)N1CCCCC1)oc1ccccc12	-2.1	.	96.3*	-0.3	7.8
COc1ccccc1NS(=O)(=O)c1ccc(NC(=O)Cc2cccs2)cc1	13.4	5.6	2.3	1.1	-14.5
O=C(NC(NC1CCS(=O)(=O)C1)C(=O)c1cccs1)c1ccccc1 (stereo unspecified)	-3.9	-12.8	-4.6	9.0	7.8
CCN(CC)S(=O)(=O)c1ccc(N2CCOCC2)c(NC(=O)C2CCCC2)c1	-12.5	-3.6	53.2*	-1.9	-9.1
N#Cc1c(NCCN)nc(-c2ccco2)c2c1CCCC2	-12.4	.	100.4*	0.6	-5.5
COc1cccc(C2CC(c3ccc(Br)cc3)=NN2C(=O)c2ccncc2)c1OC (stereo unspecified)	-15.6	-7.9	61.2*	-2.2	23.5
O=C1CC(NCc2ccncc2)C(=O)N1c1ccc(Cl)cc1 (stereo unspecified)	-7.5	.	-7.5	-0.9	8.5
Cc1cccc(N2CCN(c3cccc(C)c3)C2c2cccnc2)c1	-12.8	36.5	99.2*	1.9	-10.7
O=C(NC1CCCC1)C(c1ccc(Cl)cc1)N1CCc2ccccc21 (stereo unspecified)	-6.2	.	7.0	2.7	-18.7
CCC(=O)N1CCN(c2ccc(NC(=S)NC(=O)c3cccc([N+](=O)[O-])c3)cc2)CC1	-12.1	.	-4.2	-0.6	-19.4
Cc1ccc2nc(N(CCCN(C)C)C(=O)c3ccc4c(c3)CCCC4)sc2c1	-5.6	-13.5	98.7*	-0.2	-1.4
CCCCNc1n[n+](C)c(-c2cccc(C)c2)s1	34.8*	.	.	.	.
NC(=O)C(c1ccccc1)C1CCCC1 (stereo unspecified)	-13.3	.	-8.0	0.6	0.4
CC(=S)c1c(C)cc2cc(C)ccn12	8.0	9.0	-10.1	0.7	-10.8
COc1cc2c(cc1NC(=O)COc1ccccc1OC)oc1ccccc12	-10.0	.	-3.2	1.1	7.3
CCOC(=O)C1(CCOC)CCN(Cc2ccc(COC)o2)CC1	-2.6	-14.7	-3.1	-0.8	5.7
COc1ccc(F)cc1C(=O)C1CCCN(Cc2cccn2-c2ccccn2)C1 (stereo unspecified)	-21.7	-12.9	62.9*	2.3	23.4
CCOC(=O)N1CCC(N2Cc3cccc(C(=O)N4CCN(c5cccc(C)c5C)CC4)c3C2=O)CC1	8.6	2.8	61.6*	1.6	-8.2
SMILES	MDM2 E3 inh	S1P3 antagonist	Lmaj promast	S1P4 ag	S1P4 antagonist
c1ccc(COc2cccc(CNCc3ccccn3)c2)cc1	-9.6	-7.7	96.5*	1.2	3.7
OCCN1CCN(CC#CCn2c3ccccc3c3ccccc32)CC1	-7.3	-18.1	63.6*	-0.6	2.5
CC(C)OCCCNc1ncnc2c1[nH]c1ccccc12	-11.4	23.0	70.2*	0.0	-13.2
CC(=O)Nc1ccc(OCC(O)Cn2c3ccccc3c3ccccc32)cc1 (stereo unspecified)	-13.5	-0.8	85.2*	-0.6	-9.0
COc1ccc(-n2c(C)cc(C(=O)CN3CCC(C)CC3)c2C)cc1	-14.7	12.1	92.2*	1.0	-24.3
Cc1sc(NC(=O)c2sc3nc4c(C)cccc4cc3c2N)c(C#N)c1C	-25.1	.	55.7*	1.4	2.6
CC(=O)/C=C(\C)N=Nc1c(O)[nH]c2ccccc12	-13.0	11.8	.	-0.1	-2.7
COc1ccc(NC(=O)c2cccc(NC(=O)C(C)C)c2)c([N+](=O)[O-])c1	-11.0	-5.9	73.0*	1.2	-8.0
Cc1ccc2[nH]c3c(c2c1)CCN1C(=O)OC(C)(C)C31C (stereo unspecified)	-1.3	17.0	12.7	-1.2	-0.9
CCOC(=O)C1CCN(CC(O)COCc2cccs2)CC1 (stereo unspecified)	-17.5	-2.3	79.1*	1.7	-14.8
O=C(NC1CC1)C1=C[C@H](c2csc3ccccc23)C[C@H](OCc2ccc(CO)cc2)O1	9.8	.	.	.	.
COC(=O)c1ccc(NC(=O)C2CCCN2S(=O)(=O)c2ccc(OC)cc2)cc1 (stereo unspecified)	-8.1	11.3	57.6*	0.8	-12.0
CC(C)(C)c1[nH]nc2c1C(C1C=CCCC1)C(C#N)=C(N)O2 (stereo unspecified)	-16.3	.	83.4*	0.9	-14.5
CN1CCN(NC(=O)c2cn(-c3ccccc3)nc2-c2ccc(OC(F)F)cc2)CC1	3.7	-13.5	9.9	-1.4	-6.2
CCN1CCN(c2ccc(S(=O)(=O)N(CC)CC)cc2[N+](=O)[O-])CC1	-12.0	4.7	94.8*	4.7	-7.6
CCN1CCN(C(=O)N2CCOCC2)CC1	-1.6	-6.3	-4.4	-0.6	-11.1
CC1=C(C(=O)OC2CCCCC2)C(c2ccco2)C2=C(CC(C)(C)CC2=O)N1 (stereo unspecified)	-13.7	-24.6	58.9*	-3.1	-16.1
O=C(COC(=O)CNC(=O)c1sc2ccccc2c1Cl)Nc1c(Cl)cc(Cl)cc1Cl	1.3	-3.5	-4.8	1.0	-2.8
COCCCNCCOCCOc1c(OC)cccc1OC	1.1	-14.5	83.0*	2.1	-2.9
CCN(CC)c1ccc(NC(=O)c2ccccc2F)cc1S(=O)(=O)Nc1ccccc1OC	0.7	-8.1	99.9*	0.9	-15.5
CC(=O)Oc1ccc2ccccc2c1C(NC(=O)C(C)C)c1cccc([N+](=O)[O-])c1 (stereo unspecified)	-1.6	.	99.3*	-2.5	3.9
Cn1c2ccccc2c(=O)c2c(=O)n(Cc3ccccc3)c(-c3ccc(F)cc3)nc21	-13.0	-4.7	.	-0.8	0.2
Cc1oc2c(CN(C)C)c(O)ccc2c(=O)c1-c1ccc2ccccc2n1	18.7	9.5	76.3*	1.1	-9.6
CC(=O)Nc1ccc(Nc2nnc(-c3ccc(C)c(S(=O)(=O)NCC4CCCO4)c3)c3ccccc23)cc1 (stereo unspecified)	-3.2	2.9	.	0.9	14.8
Cc1nn(CCC#N)c(N)c1C1(O)C(=O)Nc2c(Cl)cc(Cl)cc21 (stereo unspecified)	1.3	-22.9	.	-1.5	-10.4
Clc1ccc(-c2nc3cnccn3c2NC2CCCC2)cc1	-12.2	.	6.6	-4.6	12.8
CN1CCN(C(=S)c2ccc(-c3cccc(Cl)c3Cl)o2)CC1	-9.5	5.3	95.1*	0.3	-5.3
